Measurements collected from several papers.
Lines come from different studies, so protocols differ.

SMILES | cell line | assay | test system | setting | quantity | value
Cc1ccc2cccc(C(=O)O)c2c1 | K562 | cell growth or viability | – | – | IC50 | > 688 µM
CC[C@@H](C)[C@H](N)C(=O)N1Cc2ccccc2C1 | K562 | cell growth or viability, ATP luminescence | – | 60 µM | viability | 92%
CC(C)/N=C(\N)c1ccc(NC(=O)c2ccc(C(=O)Nc3ccc(/C(N)=N/C(C)C)cc3)cc2)cc1 | K562 | cell growth or viability | – | – | IC50 | 38.8 µM
C=C(C)C(O)Cc1c(O)c(CC=C(C)C)c2occ(-c3ccc(O)cc3)c(=O)c2c1O (centres unmarked) | K562 | cell growth or viability, MTT | – | 100 µg/mL | viability | 71.7%
N[C@@H](CC(=O)N1CCN(C(c2ccc(F)cc2)c2ccc(F)cc2)CC1)C(=O)N1Cc2ccccc2C1 | K562 | cell growth or viability, ATP luminescence | – | 60 µM | viability | 7%
Clc1ccc(COc2cncc(-c3cnn(C4CCNCC4)c3)c2)c(Cl)c1 | MDCK | – | Caco-2 | – | Papp | 10.9 ×10⁻⁶ cm/s
O=C(O)c1cccc2ccccc12 | K562 | cell growth or viability | – | – | IC50 | > 744 µM
C#C[C@]1(COP(=O)(O)OP(=O)(O)OP(=O)(O)O)O[C@@H](n2cnc3c(N)nc(F)nc32)C[C@@H]1O | human PBMC | – | plasma | oral, 5 mg, single dose | half-life | 126 h
COc1ccccc1CN[C@H]1C2CCN(CC2)[C@H]1C(c1ccccc1)c1ccccc1 | human PBMC | cell growth or viability, MTS | – | – | CC50 | > 25 µM
CC(C)=CCc1c(O)c(CC=C(C)C)c2occ(-c3ccc(O)cc3)c(=O)c2c1O | K562 | cell growth or viability, MTT | – | 100 µg/mL | viability | 94%
Cc1cn([C@H]2C[C@H](N=[N+]=[N-])[C@@H](CO)O2)c(=O)[nH]c1=O | human PBMC | cell growth or viability | – | – | CC50 | > 100 µM
